# Assay results reported in PubChem BioAssay.
# Values without a mark were called inactive. Inconclusive results are not listed. Calls of active or inactive are those of the source.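 Rule for the calls, unless noted: active = cell viability at or below a set limit in both duplicate runs, the limit being the all-compound median minus 4 SD (cut at about 23% in these data, passing the limit was not always enough); inconclusive = no clear call, values can overlap the other calls; inactive = the rest.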
# Key:
# [1] = S. cerevisiae growth inhibition in permissive medium (OD615), pilot counter-assay for S. cerevisiae lifespan shortening project, permissive growth control (AID 705;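 active = growth inhibition above 25% in both replicates, a cutoff set 3 SD above the mean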); conditions: OD615, 24 h, at 10 µM, active compounds read high
# In short: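 System: engineered DeaD yeast; Medium: permissive raffinose/galactose medium; Compound dosing: 10 µM single dose, 0.25% DMSO; Incubation: 4 h cell pre-growth, 24 h exposure at 30 °C; Technique: OD at 615 nm; Evaluation: growth inhibition from lowered OD615 after 24 h.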
# [2] = S. cerevisiae growth inhibition in restrictive medium, OD615, pilot screen, restrictive growth control, yeast lifespan reduction project (AID 706;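 active = growth inhibition above a set limit, 3 SD over mean compound inhibition, in both replicates, cut at about 43% in these data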;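 note: modified DeaD lifespan yeast strain shifted to restrictive glucose medium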); conditions: OD615, 48 h, at 10 µM, active compounds read high
# In short: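 Material: modified S. cerevisiae; buffer or medium: CSMM-D glucose medium; doses: one concentration, 10 µM final, 0.25% DMSO; incubation: 48 h compound exposure at 30 °C; detection: optical density at 615 nm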
# [3] = doxorubicin toxicity protection in MRP-1 cells – H69AR cells, CellTiter-Glo, duplicate, MRP-1 activator project, pilot screen (AID 807;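 active = viability increase at or above a cutoff of the median across tested compounds plus 3 SD, cut at about 8.5% in these data, passing the limit was not always enough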;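 note: compound pretreatment 18-22 h then 72 h combined with doxorubicin; 0% = doxorubicin alone and 100% = vehicle without doxorubicin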); conditions: H69AR viability with doxorubicin, CellTiter-Glo luminescence; at 10 µM; active compounds read high
# [4] = viability of HCT116 without oncogenic beta-catenin – human colon tumor cells, pilot screen (AID 823); conditions: HCT116 beta-catenin knockout viability, CellTiter-Glo, 60 h; at 10 µM; active compounds read low;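 note: 0% = wells killed by 20 µM Hyamine and 100% = untreated DMSO cell wells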
# [5] = viability of PTEN-null HCT116 cells – cell-based, HCT116 clonal line, CellTiter-Glo, pilot screen (AID 824;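 active = viability at or below 27.92% in each of two runs, the all-compound median minus 4 SD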;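 note: 0% = 20 µM Hyamine control and 100% = vehicle cell control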); conditions: HCT116 PTEN-deleted viability, 60 h, at 10 µM, active compounds read low
# [6] = RAM pathway blockade in budding yeast – dse1pr::URA3 reporter, 5-FOA selection, pilot screen (AID 869;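 active = inhibition over a set limit, the all-compound mean plus 3 SD, in both replicate runs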;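 note: 0% = DMSO wells with no growth and 100% = 10 µM 1-NA-PP1 with full growth; RAM network block rescues cells from 5-FOA so hits raise OD615 growth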); conditions: S. cerevisiae dse1pr::URA3 5-FOA growth, OD615, 2 d; at 10 µM; active compounds read high; strain carries analog-sensitive mutant Cbk1 kinase
# [7] = RAM signaling pathway blockade in yeast – S. cerevisiae, Pdr1DBD-CYC8 efflux-inhibited sensitized strain, primary screen (AID 1298;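 active = RAM network inhibition above 8.4% in each of two replicates, 3 SD over the compound average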;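 note: 0% = DMSO untreated cells without growth and 100% = 10 µM 1-NA-PP1 full growth; higher means more yeast growth rescued from 5-FOA killing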); conditions: S. cerevisiae cbk1-as DSE1-URA3 strain, 5-FOA growth OD615, 2 d; at 50 µM; active compounds read high
Structure (SMILES),growth inhibition [1],growth inhibition [2],viability increase [3],viability [4],viability [5],inhibition [6],RAM network inhibition [7]
COc1ccc(C)cc1NC(=O)CSc1nnc(-c2ccco2)n1Cc1ccco1,-0.8%,10.4%,-2.06%,99.8%,90.8%,2.08%,6.62%
CC1=CC(c2ccccc2)n2nc(NS(=O)(=O)c3ccc(C)cc3)nc2N1 (configuration not stated),-9.59%,5.79%,-1.29%,100%,99.5%,0.09%,2.86%
C=CCSc1nc2ccccc2c(=O)[nH]1,-16.1%,-8.26%,-0.8%,105%,95.2%,2.91%,0.79%
COc1cc(C2NC(=O)NC(C)=C2C(=O)OCc2ccc(C)cc2)cc(OC)c1O (configuration not stated),-12.9%,-10.8%,3.29%,89.9%,82.1%,0.03%,0.58%
O=c1c2ccccc2nc(SCc2nnc(-c3ccccc3)o2)n1-c1ccccc1,-13.1%,-8.7%,-3.18%,75.4%,84.6%,1.96%,5.69%
CC(=O)NCCc1cc2ccc(C)c(C)c2[nH]c1=O,-14.9%,-18.7%,-1.53%,103%,97%,1.05%,0.37%
CCN(CC)CC(=O)n1c2c(c3ccccc31)CCCC2,4.59%,-2.73%,-1.1%,94.5%,99.5%,0.57%,0.67%
CCc1cc(=O)oc2cc(OCC(=O)N(CC)CC)c(Cl)cc12,6.47%,-5.33%,1.34%,109%,104%,-0.545%,3.66%
C1CCc2c(nc3nnnn3c2N2CCOCC2)C1,-0.9%,3.85%,1.82%,107%,98.4%,1.07%,5.8%
O=C(c1ccco1)N1CCN(C(=O)c2oc(=O)c3ccccc3c2-c2ccccc2)CC1,-6.24%,-4.58%,-1.47%,105%,98.5%,0.68%,3.83%
CCCn1c(NCc2ccc(N(C)C)cc2)nc2ccccc21,-11.6%,-8.42%,-1.82%,70.8%,70.9%,0.405%,5.4%
CCOc1cc(C(=O)NCCN2CCOCC2)cc(OCC)c1OCC,-5.59%,-3.11%,-3.76%,91.3%,96.4%,-0.045%,2.61%
N#CCCCSc1nnc(-c2ccc(Cl)cc2)n1-c1ccccc1,-4.58%,9.62%,-3.58%,83%,93%,1.34%,4.2%
O=C(CN1CCN(C2CCCCC2)CC1)Nc1ccccc1N1CCCCC1,-12.3%,-31.2%,-4.35%,71.5%,77.7%,0.16%,5.95%
CCOc1cc(C(=O)NC(C)COC)cc(OCC)c1OCC (configuration not stated),-4.84%,-8.48%,-2.05%,104%,104%,0.785%,0.53%
CCOc1ccccc1NC(=O)Cn1cnc2c(nnn2-c2cccc(OC)c2)c1=O,-2.45%,-1.71%,-1.23%,87.2%,73.3%,3.82%,4.89%
CCN1CCN(CC(=O)Nc2ccc(C)cc2C)C(=O)C1=O,2.74%,-6.08%,-0.23%,98%,97%,1.74%,-0.71%
Cc1cccc(CSc2nnc(-c3ccccn3)n2N)c1,-6.39%,14.2%,-2.01%,103%,94.4%,0.655%,0.89%

Structure (SMILES),growth inhibition [1],growth inhibition [2],viability increase [3],viability [4],viability [5],inhibition [6],RAM network inhibition [7]
CCC(=O)Nc1ccccc1C(=O)N1CCN(Cc2ccccc2)CC1,2.08%,3.03%,-1.2%,99.8%,99.7%,1.6%,3.32%
Cc1c2cnn(-c3ccccc3)c(=O)c2c(C)n1CCCC(=O)N1CCN(C)CC1,-6.96%,-7.72%,-1.33%,104%,96.2%,1.86%,3.19%
Cc1ccc(C(c2sc3ncnn3c2O)N2CCCCC2)cc1 (configuration not stated),-12.7%,-15.6%,1.87%,92.9%,101%,0.04%,-0.37%
COc1cc2c(=O)n(Cc3ccccc3)c(=O)n(CC(=O)NCC3CCCO3)c2cc1OC (configuration not stated),-2.89%,-0.925%,-0.67%,97.9%,94.1%,2.3%,3.29%
Cc1cc(C)nc(NS(=O)(=O)c2ccc(NC(=O)c3ccc4c(c3)OCO4)cc2)n1,-6.52%,-0.9%,5.22%,100%,95.9%,1.28%,-0.21%
CCCCn1c(=O)cc(N2CCOCC2)[nH]c1=O,-16.3%,-20.6%,0.83%,99.7%,94.3%,1.04%,-0.95%
CCOc1cccc(NC(=O)c2ccc(S(=O)(=O)N3CCCC3)cc2)c1,0.65%,-11.1%,-2.68%,87.5%,82.1%,0.965%,-0.21%
Cc1ccc(NC(=O)C2CCN(S(=O)(=O)c3cccc4cccnc34)CC2)nc1,2.12%,-7.59%,-2.71%,88.1%,87.2%,-0.475%,3.26%
Cc1ccc2oc(=O)c3cnn(CC(=O)NC4CCC(C)CC4)c3c2c1 (configuration not stated),-14.1%,-15.1%,0.16%,94.4%,86%,1.02%,2.93%
CN(C(=O)CSc1nc(N)nn1-c1ccccc1)c1ccccc1,-7.03%,4.13%,-0.53%,104%,99%,0.325%,2.3%
Cc1cc(N2CCCc3ccccc32)n2ncnc2n1,-2.53%,-1.67%,-1.21%,97.9%,105%,0.97%,0.93%
O=C(Nc1ccc(-c2nc3cccnc3s2)cc1)c1ccc(Br)o1,11.6%,19.6%,3.03%,105%,101%,1.11%,0.96%
C=C(C)Cn1c(NCCC)nc2c1c(=O)n(C)c(=O)n2C,-9.8%,-3.75%,-0.51%,98%,95.2%,2.74%,1.36%
O=C1CNC(=O)/C1=C\N1CCN(C(c2ccccc2)c2ccccc2)CC1,5.72%,9.98%,-2.16%,99.2%,101%,2.48%,1.6%
Cc1ccc(Sc2oc(/C=N/n3cnnc3)cc2Br)cc1,0.63%,4.41%,-7%,6.77% (active),6.87% (active),1.4%,3.27%
O=C(NCc1ccc(F)cc1)c1cc2n(n1)C(C(F)(F)F)CC(C1CC1)N2 (configuration not stated),-4.54%,-7.74%,-0.43%,106%,96%,4.14%,4.9%
COc1ccc(C2C3=C(CC(c4ccco4)CC3=O)Nc3ccccc3N2C(C)=O)cc1 (configuration not stated),-19%,-16.4%,-2.47%,93.5%,102%,1.25%,0.96%
O=S(=O)(Cc1ccccc1)N1CCn2c(nc3ccccc32)C1,-14.1%,-0.745%,-0.75%,103%,97.5%,1.5%,4.75%
